Converted amounts (≈) assume the structure as drawn. Numbered stars: 1 amine (or outer) side, 2 acyl side, 3 side chain; on linkers, the order of the positions; unused ones are H or OH. Square brackets hold non-standard residues; d marks the D form. Peptide text beside a SMILES is read from it. * marks the point of attachment. ξ: configuration not given here. Doxorubicin(3'-N) = COc1cccc2c1C(=O)c1c(O)c3c(c(O)c1C2=O)C[C@@](O)(C(=O)CO)C[C@@H]3O[C@H]1C[C@H](N*)[C@H](O)[C@H](C)O1; X4 = O=C(c1cc(S(=O)(=O)O)cc(S(=O)(=O)O)c1)*; X6 = CN1CCN(CCCC(N[*:1])C(=O)[*:2])CC1; hTyr = N[C@@H](CCc1ccc(O)cc1)C(=O)O; X2 = O=C(C(CCc1ccncc1)N[*:1])[*:2]; hPhe = N[C@@H](CCc1ccccc1)C(=O)O; Cit = NC(=O)NCCC[C@H](N)C(=O)O; Suc = O=C(CCC(=O)[*:2])[*:1]; X5 = O=C(CS(=O)(=O)O)*; ξP = O=C(O)C1CCCN1; Bn = c1ccc(C*)cc1
How the values were obtained:
[1] = molecular target: Neprilysin (Homo sapiens) (UniProt P08473); assay: Ratio Kcat to […] for neprilysin
[2] = Aqueous solubility at pH 7.4; assay type: physicochemical; conditions: aqueous medium
[3] = molecular target: Matrix metalloproteinase-14 (Homo sapiens) (UniProt P50281); assay: Ratio Kcat to […] for MMP14
[4] = molecular target: Matrix metalloproteinase-9 (Homo sapiens) (UniProt P14780); assay: Ratio Kcat to Ki for MMP9
[5] = molecular target: 72 kDa type IV collagenase (Homo sapiens) (UniProt P08253); assay: Ratio Kcat to Ki for MMP2
[6] = Compound remaining in mouse blood after 6 hrs; assay type: ADME, tissue-based; conditions: read-out: Stability
[7] = Ratio of drug level in tumor to heart in mouse bearing human HT1080 cells relative to doxorubicin; assay type: ADME; conditions: ht-1080
Summary of the method: (§1)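 Dox was measured in HT1080 xenograft tumor and in heart tissue 24 h after a single iv dose in mice. The tumor/heart Dox ratio was normalized to the ratio obtained with free Dox.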

[8] = Biodistribution in tumor in mouse bearing human HT1080 relative to doxorubicin; assay type: ADME, organism-based, Neoplasm; conditions: in vivo; summary of the method: as §1
[9] = system: Bone marrow; assay: Bone marrow toxicity in mouse bone marrow assessed as reticulocyte count at 6 umol/kg qd for 10 days; assay type: tissue-based; conditions: in vivo, 240 h
Summary of the method: (§2)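 Mice were dosed once daily for 10 days (qdx10). Marrow toxicity was read out as the reticulocyte level, expressed as a percentage, and compared with vehicle-treated mice.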

[10] = system: Bone marrow; assay: Bone marrow toxicity in mouse bone marrow assessed as reticulocyte count at 4 umol/kg qd for 10 days; assay type: tissue-based; conditions: in vivo, 240 h; summary of the method: as §2
[11] = system: Bone marrow; assay: Bone marrow toxicity in mouse bone marrow assessed as reticulocyte count at 2 umol/kg qd for 10 days; assay type: tissue-based; conditions: in vivo, 240 h; summary of the method: as §2
[12] = system: Bone marrow; assay: Bone marrow toxicity in mouse bone marrow assessed as reticulocyte count at 14 umol/kg qd for 10 days; assay type: tissue-based; conditions: in vivo, 240 h; summary of the method: as §2

Matrix metalloproteinase-9 (Homo sapiens), sequence (P14780 whole entry): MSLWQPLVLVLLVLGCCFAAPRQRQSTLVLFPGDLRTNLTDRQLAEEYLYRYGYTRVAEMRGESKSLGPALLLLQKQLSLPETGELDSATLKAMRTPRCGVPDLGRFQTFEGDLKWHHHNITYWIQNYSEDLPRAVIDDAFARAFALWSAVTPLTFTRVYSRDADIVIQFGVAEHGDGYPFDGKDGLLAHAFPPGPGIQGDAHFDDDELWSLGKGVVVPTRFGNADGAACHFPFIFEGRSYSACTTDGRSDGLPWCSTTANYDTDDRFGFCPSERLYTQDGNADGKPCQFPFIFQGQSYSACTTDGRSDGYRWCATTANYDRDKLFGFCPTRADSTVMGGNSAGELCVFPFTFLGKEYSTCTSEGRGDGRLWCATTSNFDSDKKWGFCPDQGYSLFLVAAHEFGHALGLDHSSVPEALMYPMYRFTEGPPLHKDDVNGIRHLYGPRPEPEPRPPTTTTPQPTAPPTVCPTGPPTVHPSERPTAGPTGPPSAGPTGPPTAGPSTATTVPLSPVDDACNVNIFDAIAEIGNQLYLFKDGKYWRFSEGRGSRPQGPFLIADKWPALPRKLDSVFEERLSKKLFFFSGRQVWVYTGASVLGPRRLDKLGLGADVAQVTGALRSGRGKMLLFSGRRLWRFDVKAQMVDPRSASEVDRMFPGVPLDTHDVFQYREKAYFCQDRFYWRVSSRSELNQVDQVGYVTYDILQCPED
72 kDa type IV collagenase (Homo sapiens), sequence (P08253 110-660 limits assumed): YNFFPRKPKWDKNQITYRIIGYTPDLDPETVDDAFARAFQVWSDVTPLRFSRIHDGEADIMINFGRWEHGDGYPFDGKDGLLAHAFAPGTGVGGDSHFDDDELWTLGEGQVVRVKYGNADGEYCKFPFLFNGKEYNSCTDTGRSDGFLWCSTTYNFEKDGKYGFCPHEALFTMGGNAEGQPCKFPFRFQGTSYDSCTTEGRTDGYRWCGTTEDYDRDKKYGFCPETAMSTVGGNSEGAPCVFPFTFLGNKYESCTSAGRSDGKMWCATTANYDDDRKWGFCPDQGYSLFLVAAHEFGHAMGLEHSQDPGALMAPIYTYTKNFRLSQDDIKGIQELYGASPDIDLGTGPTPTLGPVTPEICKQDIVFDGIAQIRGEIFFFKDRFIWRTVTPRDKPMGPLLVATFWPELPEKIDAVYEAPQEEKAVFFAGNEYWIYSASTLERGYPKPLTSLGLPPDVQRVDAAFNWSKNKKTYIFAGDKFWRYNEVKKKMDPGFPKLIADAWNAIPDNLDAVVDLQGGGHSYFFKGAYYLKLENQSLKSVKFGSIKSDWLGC
Neprilysin (Homo sapiens), sequence (P08473 whole entry): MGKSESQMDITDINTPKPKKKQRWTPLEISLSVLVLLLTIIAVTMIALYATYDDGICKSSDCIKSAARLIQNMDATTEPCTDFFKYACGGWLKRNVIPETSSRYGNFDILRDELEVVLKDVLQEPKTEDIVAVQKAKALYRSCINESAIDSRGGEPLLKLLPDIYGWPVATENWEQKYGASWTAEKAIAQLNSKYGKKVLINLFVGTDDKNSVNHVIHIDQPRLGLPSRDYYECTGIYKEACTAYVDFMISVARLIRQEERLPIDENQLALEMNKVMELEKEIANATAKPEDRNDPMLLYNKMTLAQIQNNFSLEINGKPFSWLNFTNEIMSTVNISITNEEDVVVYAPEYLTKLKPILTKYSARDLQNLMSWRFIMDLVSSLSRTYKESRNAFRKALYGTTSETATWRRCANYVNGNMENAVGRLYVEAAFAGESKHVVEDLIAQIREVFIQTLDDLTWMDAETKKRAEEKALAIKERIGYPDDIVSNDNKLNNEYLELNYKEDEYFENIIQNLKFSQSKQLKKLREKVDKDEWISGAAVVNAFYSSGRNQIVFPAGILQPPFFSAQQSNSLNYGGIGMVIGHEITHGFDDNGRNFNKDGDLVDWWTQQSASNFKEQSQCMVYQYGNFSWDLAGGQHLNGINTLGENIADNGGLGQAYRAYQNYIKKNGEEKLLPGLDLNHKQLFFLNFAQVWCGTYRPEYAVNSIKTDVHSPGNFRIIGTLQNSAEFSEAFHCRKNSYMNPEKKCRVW

Ratio [1]	solubility [2] [µg/mL]	Ratio [3]	Ratio [4]	Ratio [5]	remaining at 6 h [6] [%]	Ratio [7]	Drug uptake [8] [pmol/g]	Structure (SMILES)	Activity [9] [%]	Activity [10] [%]	Activity [11] [%]	Activity [12] [%]
5	–	< 1	< 1	< 1	–	–	–	COc1cccc2c1C(=O)c1c(O)c3c(c(O)c1C2=O)C[C@@](O)(C(=O)CO)C[C@@H]3O[C@H]1C[C@H](NC(=O)[C@H](CC(C)C)NC(=O)[C@H](CC(C)C)NC(=O)CNC(=O)[C@H](CC(C)C)NC(C)=O)[C@H](O)[C@H](C)O1 (Ac-LGLL-{Doxorubicin(3'-N)})	–	–	–	–
8	–	24	1	6	–	–	–	COc1cccc2c1C(=O)c1c(O)c3c(c(O)c1C2=O)C[C@@](O)(C(=O)CO)C[C@@H]3O[C@H]1C[C@H](NC(=O)[C@H](CC(C)C)NC(=O)[C@H](Cc2ccc(O)cc2)NC(=O)[C@H](CC(C)C)NC(=O)CNC(=O)[C@H](CC(C)C)NC(C)=O)[C@H](O)[C@H](C)O1 (Ac-LGLYL-{Doxorubicin(3'-N)})	–	–	–	–
22	–	> 120	390	88	–	–	–	COc1cccc2c1C(=O)c1c(O)c3c(c(O)c1C2=O)C[C@@](O)(C(=O)CO)C[C@@H]3O[C@H]1C[C@H](NC(=O)[C@H](CC(C)C)NC(=O)[C@H](Cc2ccc(O)cc2)NC(=O)[C@H](CC(C)C)NC(=O)CNC(=O)[C@H](CC(C)C)NC(=O)[C@@H]2CCCN2C(C)=O)[C@H](O)[C@H](C)O1 (Ac-PLGLYL-{Doxorubicin(3'-N)})	–	–	–	–
< 1	–	25	34	7	–	–	–	COc1cccc2c1C(=O)c1c(O)c3c(c(O)c1C2=O)C[C@@](O)(C(=O)CO)C[C@@H]3O[C@H]1C[C@H](NC(=O)[C@H](CC(C)C)NC(=O)[C@H](Cc2ccc(O)cc2)NC(=O)[C@H](COCc2ccccc2)NC(=O)CNC(=O)[C@H](CC(C)C)NC(=O)[C@@H]2CCCN2C(C)=O)[C@H](O)[C@H](C)O1 (Ac-PLGS(Bn)YL-{Doxorubicin(3'-N)})	–	–	–	–
2.1	40 (≈ 32.5 µM)	69	79	24	31	–	–	COC[C@H](NC(=O)CNC(=O)[C@H](CC(C)C)NC(=O)[C@@H]1CCCN1C(C)=O)C(=O)N[C@@H](Cc1ccc(O)cc1)C(=O)N[C@@H](CC(C)C)C(=O)N[C@H]1C[C@H](O[C@H]2C[C@](O)(C(=O)CO)Cc3c(O)c4c(c(O)c32)C(=O)c2c(OC)cccc2C4=O)O[C@@H](C)[C@H]1O (Ac-PLGS(Me)YL-{Doxorubicin(3'-N)})	–	–	–	–
< 1	380 (≈ 294 µM)	58	43	21	59	–	–	COc1cccc2c1C(=O)c1c(O)c3c(c(O)c1C2=O)C[C@@](O)(C(=O)CO)C[C@@H]3O[C@H]1C[C@H](NC(=O)[C@H](CC(C)C)NC(=O)[C@H](Cc2ccc(O)cc2)NC(=O)C(CCc2ccncc2)NC(=O)CNC(=O)[C@H](CC(C)C)NC(=O)[C@@H]2CCCN2C(C)=O)[C@H](O)[C@H](C)O1 (stereo partly drawn) (Ac-PLG[X2]YL-{Doxorubicin(3'-N)})	–	–	–	–

Continued, molecule first:

Structure (SMILES)	Ratio [1]	solubility [2] [µg/mL]	Ratio [3]	Ratio [4]	Ratio [5]	remaining at 6 h [6] [%]	Ratio [7]	Drug uptake [8] [pmol/g]	Activity [9] [%]	Activity [10] [%]	Activity [11] [%]	Activity [12] [%]
COc1cccc2c1C(=O)c1c(O)c3c(c(O)c1C2=O)C[C@@](O)(C(=O)CO)C[C@@H]3O[C@H]1C[C@H](NC(=O)[C@H](CC(C)C)NC(=O)[C@H](Cc2ccc(O)cc2)NC(=O)[C@H](CSCc2ccccc2)NC(=O)CNC(=O)[C@H](CC(C)C)NC(=O)[C@@H]2CCCN2C(=O)[C@H](CCC(=O)O)NC(C)=O)[C@H](O)[C@H](C)O1 (Ac-EPLGC(Bn)YL-{Doxorubicin(3'-N)})	< 1	> 2200	97	107	40	90	–	–	–	–	–	–
COc1cccc2c1C(=O)c1c(O)c3c(c(O)c1C2=O)C[C@@](O)(C(=O)CO)C[C@@H]3O[C@H]1C[C@H](NC(=O)[C@H](CC(C)C)NC(=O)CNC(=O)[C@H](CC(C)C)NC(=O)[C@@H]2CCCN2C(C)=O)[C@H](O)[C@H](C)O1 (Ac-PLGL-{Doxorubicin(3'-N)})	–	–	–	< 1	< 1	–	–	–	–	–	–	–
COc1cccc2c1C(=O)c1c(O)c3c(c(O)c1C2=O)C[C@@](O)(C(=O)CO)C[C@@H]3O[C@H]1C[C@H](NC(=O)[C@H](CC(C)C)NC(=O)[C@H](CC(C)C)NC(=O)CNC(=O)[C@H](CC(C)C)NC(=O)[C@@H]2CCCN2C(C)=O)[C@H](O)[C@H](C)O1 (Ac-PLGLL-{Doxorubicin(3'-N)})	22	–	4	> 120	18	–	–	–	–	–	–	–
COc1cccc2c1C(=O)c1c(O)c3c(c(O)c1C2=O)C[C@@](O)(C(=O)CO)C[C@@H]3O[C@H]1C[C@H](NC(=O)[C@H](CC(C)C)NC(=O)[C@H](C)NC(=O)[C@H](Cc2ccc(O)cc2)NC(=O)[C@H](CC(C)C)NC(=O)CNC(=O)[C@H](CC(C)C)NC(=O)[C@@H]2CCCN2C(C)=O)[C@H](O)[C@H](C)O1 (Ac-PLGLYAL-{Doxorubicin(3'-N)})	> 120	–	> 120	> 120	> 120	–	–	–	–	–	–	–
COc1cccc2c1C(=O)c1c(O)c3c(c(O)c1C2=O)C[C@@](O)(C(=O)CO)C[C@@H]3O[C@H]1C[C@H](NC(=O)[C@H](CC(C)C)NC(=O)[C@H](C)NC(=O)[C@H](CCc2ccccc2)NC(=O)CNC(=O)[C@H](CC(C)C)NC(=O)[C@@H]2CCCN2C(C)=O)[C@H](O)[C@H](C)O1 (Ac-PLG[hPhe]AL-{Doxorubicin(3'-N)})	1	–	19	< 1	11	–	–	–	–	–	–	–
COc1cccc2c1C(=O)c1c(O)c3c(c(O)c1C2=O)C[C@@](O)(C(=O)CO)C[C@@H]3O[C@H]1C[C@H](NC(=O)[C@H](CC(C)C)NC(=O)C(CCCN2CCN(C)CC2)NC(=O)[C@H](CCc2ccccc2)NC(=O)CNC(=O)[C@H](CC(C)C)NC(=O)[C@@H]2CCCN2C(C)=O)[C@H](O)[C@H](C)O1 (stereo partly drawn) (Ac-PLG[hPhe][X6]L-{Doxorubicin(3'-N)})	< 1	130 (≈ 98.1 µM)	> 120	73	55	100	–	–	–	–	–	–
COc1cccc2c1C(=O)c1c(O)c3c(c(O)c1C2=O)C[C@@](O)(C(=O)CO)C[C@@H]3O[C@H]1C[C@H](NC(=O)[C@H](CC(C)C)NC(=O)[C@H](CCc2ccc(O)cc2)NC(=O)[C@H](CCc2ccccc2)NC(=O)CNC(=O)[C@H](CC(C)C)NC(=O)[C@@H]2CCCN2C(C)=O)[C@H](O)[C@H](C)O1 (Ac-PLG[hPhe][hTyr]L-{Doxorubicin(3'-N)})	< 1	1 (≈ 0.767 µM)	> 120	> 120	116	13	–	–	–	–	–	–
COc1cccc2c1C(=O)c1c(O)c3c(c(O)c1C2=O)C[C@@](O)(C(=O)CO)C[C@@H]3O[C@H]1C[C@H](NC(=O)[C@H](CC(C)C)NC(=O)[C@H](Cc2ccc(O)cc2)NC(=O)[C@H](COCc2ccccc2)NC(=O)CNC(=O)[C@H](CC(C)C)NC(=O)C2CCCN2C(=O)CCC(=O)O)[C@H](O)[C@H](C)O1 (stereo partly drawn) (Suc-[ξP]LGS(Bn)YL-{Doxorubicin(3'-N)})	< 1	1400 (≈ 1030 µM)	89	52	20	100	–	–	–	–	–	–
COc1cccc2c1C(=O)c1c(O)c3c(c(O)c1C2=O)C[C@@](O)(C(=O)CO)C[C@@H]3O[C@H]1C[C@H](NC(=O)[C@H](CC(C)C)NC(=O)[C@H](Cc2ccc(O)cc2)NC(=O)[C@@H](NC(=O)CNC(=O)[C@H](CO)NC(=O)[C@@H]2CCCN2C(=O)c2cc(S(=O)(=O)O)cc(S(=O)(=O)O)c2)[C@@H](C)OCc2ccccc2)[C@H](O)[C@H](C)O1 (X4-PSGT(Bn)YL-{Doxorubicin(3'-N)})	< 1	–	> 120	> 120	114	100	13	600	–	–	–	–
COc1cccc2c1C(=O)c1c(O)c3c(c(O)c1C2=O)C[C@@](O)(C(=O)CO)C[C@@H]3O[C@H]1C[C@H](NC(=O)[C@H](CC(C)C)NC(=O)[C@H](Cc2ccc(O)cc2)NC(=O)[C@H](COCc2ccccc2)NC(=O)CNC(=O)[C@H](CC(C)C)NC(=O)[C@@H]2CCCN2C(=O)CS(=O)(=O)O)[C@H](O)[C@H](C)O1 (X5-PLGS(Bn)YL-{Doxorubicin(3'-N)})	< 1	> 2400	111	25	37	90	16	1500	–	–	–	–
COc1cccc2c1C(=O)c1c(O)c3c(c(O)c1C2=O)C[C@@](O)(C(=O)CO)C[C@@H]3O[C@H]1C[C@H](NC(=O)[C@H](CC(C)C)NC(=O)[C@H](Cc2ccc(O)cc2)NC(=O)[C@H](COCc2ccccc2)NC(=O)CNC(=O)[C@H](CCCNC(N)=O)NC(=O)[C@@H]2CCCN2C(=O)CS(=O)(=O)O)[C@H](O)[C@H](C)O1 (X5-P[Cit]GS(Bn)YL-{Doxorubicin(3'-N)})	< 1	> 2300	56	38	25	29	–	–	–	–	–	–
COc1cccc2c1C(=O)c1c(O)c3c(c(O)c1C2=O)C[C@@](O)(C(=O)CO)C[C@@H]3O[C@H]1C[C@H](N)[C@H](O)[C@H](C)O1 [DOXORUBICIN]	–	–	–	–	–	–	1	1600	0.3	0.1	0.4	0.2

From ChEMBL document CHEMBL1156831, “Discovery of matrix metalloproteases selective and activated peptide-doxorubicin prodrugs as anti-tumor agents” (Bioorg Med Chem Lett, 2010)
